{
  "source": "paper PMC5312682",
  "about": "(Journal of neurochemistry, 2017)",
  "key": {"[1]": {"test_system": "Aβ", "assay": "Aβ pathology", "type": "in vivo, mouse", "conditions": "APP^Lond/Swe+ mice, 10 mg/kg/d chronic", "in_short": "(§1)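 After behavioural testing at the end of chronic daily SC dosing, APPLond/Swe+ and WT mice were perfused with PBS and brains collected. Brains were bisected sagittally: one half was frozen at −80°C, and the other was fixed overnight in 4% formalin, then kept at 4°C in 30% sucrose until processing.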"}, "[2]": {"test_system": "Thy1-hAPP^Lond/Swe+ mice and WT littermates", "assay": "Sociability / social discrimination test", "type": "in vivo, mouse", "conditions": "for sociability test: preference mouse cup vs empty cup: 10 mg/kg/d SC, after 35 days of dosing", "in_short": "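APPLond/Swe+ and WT littermates dosed SC daily in late afternoon; on test days, dosing followed testing. Chronic study: 10 mg/kg for 64 days from 4.5 months; sociability measured as exploration of a cup holding a C57Bl/6 mouse vs an empty cup. Dose-response study: 3, 10 or 30 mg/kg from 6.7 months; social discrimination of novel vs familiar mouse after 30 days of dosing, by t-test.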"}, "[3]": {"test_system": "IL1β", "assay": "qRT-PCR of inflammatory markers in cortical tissue", "type": "in vivo, mouse", "conditions": "APP^Lond/Swe+ mice, dose-response cohort"}, "[4]": {"assay": "PK study in mice", "type": "in vivo, C57Bl/6J mice", "conditions": "mouse; for bioavailability: AUC(0-3h) vs intravenous"}, "[5]": {"test_system": "Thy1-hAPP^Lond/Swe+ mice and WT littermates", "type": "in vivo, mouse", "in_short": "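APPLond/Swe+ and WT littermates, single-housed on a reverse light cycle, balanced for body weight and pre-dose locomotor activity. Dosing was 10 mg/kg SC once daily in late afternoon for 64 days, started at 4.5 months of age. Activity chamber was run first in the behavioural battery, during the active cycle. After behavioural testing, blood and organs were collected at sacrifice for blood chemistry and histopathology.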"}, "[6]": {"test_system": "Thy1-hAPP^Lond/Swe+ mice and WT littermates", "assay": "Y-maze test", "type": "in vivo, mouse", "in_short": "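Y-maze spontaneous alternation and total arm entries in APPLond/Swe+ and WT littermates dosed SC daily, tested during the active cycle in balanced morning and afternoon sessions. Chronic study: 10 mg/kg, tested after 50 days of dosing. Dose-response study: 3, 10 or 30 mg/kg for 60 days. Alternation was compared with a 50% theoretical mean by one-sample t-test; mean ±SEM.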"}, "[7]": {"test_system": "human SK-N-SH neuroblastoma cells", "assay": "Intracellular calcium assay", "type": "cell-based", "conditions": "for calcium response: compound alone"}, "[8]": {"molecular_target": "Sig2R", "conditions": "read-out: Ki Sig2R; ref Sahn et al. 2016; cited from earlier work"}, "[9]": {"test_system": "transgenic SC_APP C. elegans", "assay": "C. elegans neurotoxicity assay", "type": "in vivo"}, "[10]": {"molecular_target": "CNS-relevant targets, including opioid, adrenergic, nACR, mAChR, and NMDA receptors, neurotransmitter transporters and ion channels", "assay": "Off-target binding, CNS-relevant targets", "conditions": "read-out: off-target affinity Ki; most CNS-relevant targets; Supplemental table 2"}, "[11]": {"test_system": "synaptophysin, iba1", "assay": "Synaptophysin and iba1 immunohistochemistry in brain", "type": "in vivo, mouse", "in_short": "as §1"}, "[12]": {"test_system": "Thy1-hAPP^Lond/Swe+ mice and WT littermates", "assay": "Morris Water Maze", "type": "in vivo, mouse", "in_short": "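Dose-response cohort: APPLond/Swe+ and WT littermates aged 6.7 months, given 3, 10 or 30 mg/kg SC daily for 60 days (n=4–5 per group). MWM started after 35 days of dosing, with hidden-platform learning followed by reversal-learning hidden-platform trials. Mice floating extensively or unable to swim were excluded. Analysis used repeated-measures ANOVA with Dunnett's or one-way ANOVA with Fisher's LSD; mean ±SEM.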"}, "[13]": {"test_system": "microglia", "conditions": "induced by fragments of amyloid beta; ref Behensky et al. 2013; cited from earlier work"}, "[14]": {"test_system": "neural progenitor cells derived from adult rat brain", "conditions": "ref Liu et al. 2009; cited from earlier work"}},
  "data": [
    {"smiles": "CN1CCN(c2ccc3c(c2)[C@H]2C[C@@H]3CCN2C(=O)OCc2ccccc2)CC1", "note": "[SAS-0132]", "values": [
      {"measurement": "intracellular Aβ immunoreactivity (cortex, hippocampus, amygdala)", "setting": "[1]", "result": "does not affect levels of intracellular Aβ"},
      {"measurement": "soluble and insoluble Aβ40 and Aβ42 (ELISA) vs vehicle", "setting": "[1]", "result": "no significant difference"},
      {"measurement": "sociability test: preference mouse cup vs empty cup", "setting": "[2]; APP^Lond/Swe+ mice, p < 0.05", "result": "showed a distinct preference for the cup containing a mouse over the empty cup"},
      {"measurement": "sociability test: preference mouse cup vs empty cup", "setting": "[2]; WT mice", "result": "not significantly altered"},
      {"measurement": "sociability", "setting": "[2]; dose-response study, 30 mg/kg", "result": "did not impair sociability"},
      {"measurement": "social discrimination: novel vs familiar mouse", "setting": "[2]; dose-response study, APP^Lond/Swe+ mice, 3 mg/kg", "result": "showed a significant preference for a novel mouse over a familiar one"},
      {"measurement": "IL1β mRNA expression", "setting": "[3]", "result": "decreased the expression of the inflammatory cytokine IL1β"},
      {"measurement": "plasma levels", "setting": "[4]; 10 mg/kg IV, SC and PO, up to 3 h post-administration", "result": "Detectable levels"},
      {"measurement": "bioavailability", "setting": "[4]; 10 mg/kg oral", "result": 7, "unit": "%"},
      {"measurement": "brain concentration", "setting": "[4]; 10 mg/kg subcutaneous, 3 h post-administration", "result": 3.8, "unit": "µM"},
      {"measurement": "bioavailability", "setting": "[4]; 10 mg/kg subcutaneous", "result": 45, "unit": "%"},
      {"measurement": "concentration in brain homogenates", "setting": "[4]; 24 h after single 10 mg/kg subcutaneous injection", "result": 1.6, "unit": "ng/g"},
      {"measurement": "blood chemistry and histopathology", "setting": "[5]; WT mice, 10 mg/kg/d for 64 days, Supplemental tables 3-4", "result": "no signs of SAS- 0132 induced toxicity"},
      {"measurement": "locomotor activity in activity chamber vs vehicle", "setting": "[5]; after 24 days of treatment", "result": "not significantly different"},
      {"measurement": "general health of treated animals", "setting": "[5]; both chronic daily dosing studies, 3-30 mg/kg/d, 60-64 days", "result": "remained healthy and exhibited no detectable abnormalities"},
      {"measurement": "Y-maze total arm entries", "setting": "[6]; WT and APP^Lond/Swe+ mice, 10 mg/kg/d, chronic daily dosing study", "result": "not different among the four groups"},
      {"measurement": "Y-maze spontaneous alternation", "setting": "[6]; dose-response study, WT and APP^Lond/Swe+ mice, 30 mg/kg", "result": "showed impaired spontaneous alternation behavior"},
      {"measurement": "Y-maze spontaneous alternation", "setting": "[6]; dose-response study, WT mice, 30 mg/kg", "result": "showed impaired alternation behavior"},
      {"measurement": "Y-maze spontaneous alternation", "setting": "[6]; dose-response study, WT mice, 3 and 10 mg/kg", "result": "did not affect their performance"},
      {"measurement": "Y-maze total arm entries", "setting": "[6]; dose-response study, all groups", "result": "not different among groups"},
      {"measurement": "effects on intracellular Ca2+ compared with DKR-1051", "setting": "[7]; 100 µM", "result": "weaker than the effects of DKR-1051"},
      {"measurement": "effect on calcium response induced by DKR-1051 (100 µM)", "setting": "[7]; SAS-0132 applied before DKR-1051, lower concentrations (0.1-30 µM)", "result": "significantly attenuated the DKR-0151-induced calcium response"},
      {"measurement": "calcium response", "setting": "[7]; 100 µM", "result": "significant increases in intracellular Ca^2+"},
      {"measurement": "calcium response", "setting": "[7]; concentrations up to 30 µM", "result": "fails to produce a significant calcium response"},
      {"measurement": "Ki", "setting": "[8]", "result": 90, "unit": "nM"},
      {"measurement": "neurodegeneration of VC4 and VC5 neurons vs vehicle", "setting": "[9]; 200 µM, 5-day treatment, day 5 of adulthood, SC_APP worms, p < 0.01", "result": "decreased neurodegeneration"},
      {"measurement": "neuroprotection in animals with vem-1 (PGRMC1) knocked-down by RNAi", "setting": "[9]; 200 µM, SC_APP worms, vem-1 RNAi co-treatment", "result": "provided no further neuroprotection"},
      {"measurement": "functional classification at Sig2R/PGRMC1", "setting": "[9]; from C. elegans data compared with vem-1 null mutations", "result": "Sig2R/PGRMC1 antagonists"},
      {"measurement": "Ki", "setting": "[10]", "result": "500 to 10000", "unit": "nM"},
      {"measurement": "synaptophysin immunoreactivity, CA3 (synapse loss)", "setting": "[11]; APP^Lond/Swe+ mice, 10 mg/kg/d chronic", "result": "did not alter the extent of synapse loss"},
      {"measurement": "iba1 immunoreactivity", "setting": "[11]; WT or APP^Lond/Swe+ mice, chronic daily dosing study", "result": "no drug-related effects"},
      {"measurement": "MWM hidden platform learning phase", "setting": "[12]; APP^Lond/Swe+ mice", "result": "had no effect on the cognitive functions"},
      {"measurement": "MWM reversal learning trials", "setting": "[12]; APP^Lond/Swe+ mice", "result": "no significant effects of SAS-0132 treatment"},
      {"measurement": "MWM reversal learning probe trial: target quadrant preference", "setting": "[12]; APP^Lond/Swe+ mice, 10 mg/kg", "result": "showed target quadrant preference"},
      {"measurement": "MWM reversal learning: escape latency vs vehicle", "setting": "[12]; APP^Lond/Swe+ mice, 3 and 10 mg/kg", "result": "non-significant decreased escape latency"},
      {"measurement": "MWM probe trial: target quadrant preference", "setting": "[12]; WT mice, 3 mg/kg", "result": "showed a clear preference for the target quadrant"},
      {"measurement": "MWM reversal probe trial: target quadrant preference", "setting": "[12]; WT mice, 3 mg/kg", "result": "all WT groups showed target quadrant preference with the exception of the 3 mg/kg dose group"},
      {"measurement": "MWM hidden platform learning: escape latency", "setting": "[12]; WT mice, 3 and 30 mg/kg, started after 35 days of dosing", "result": "found the escape platform faster than the vehicle-treated WT mice"},
      {"measurement": "MWM reversal learning day 2: escape latency", "setting": "[12]; WT mice, 10 and 30 mg/kg", "result": "found the escape platform faster than WT mice treated with vehicle"},
      {"measurement": "MWM reversal learning probe trial: target quadrant preference", "setting": "[12]; WT mice, 10 and 30 mg/kg", "result": "demonstrated recall and showed target quadrant preference"}
    ]},
    {"smiles": "CCOc1ccc2nc(SCCN3CCOCC3)[nH]c2c1", "note": "[afobazole]", "values": [
      {"measurement": "neurotoxic microglia stimulation and apoptosis", "setting": "[13]", "result": "reduces neurotoxic microglia stimulation and apoptosis"}
    ]},
    {"smiles": "CC(=O)[C@H]1CC[C@H]2[C@@H]3CCC4=CC(=O)CC[C@]4(C)[C@H]3CC[C@]12C", "note": "[progesterone]", "values": [
      {"measurement": "neurogenic and neuroprotective effects", "setting": "[14]", "result": "exerts neurogenic and neuroprotective effects"}
    ]}
  ]
}
